Experiments:
L1210 [1] = assay: Compound was tested in vitro against murine L1210 leukemia; IA means inactive.; type: functional, cell-based, Mus musculus
P388 [2] = assay: Inhibition of P388 leukemia cells in mice, measured as percent treated to the control values with the number of 30 day survivors; type: functional, Mus musculus
Outline: (§1)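 P388 leukemia implanted ip in mice; drug given ip on days 1 and 5 (ip/ip; D1,5), dosed in mg/kg per injection. Read-out is treated/control (T/C, %) with cures counted, reported at the optimal dose.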

P388 [3] = assay: Activity against P388 leukemia cells in mice, by intraperitoneal dosing and net log tumor cell kill was reported; type: functional, Mus musculus
P388 [4] = assay: Optimal dose per injection in mg/kg required to inhibit growth of P388 leukemia cells in mice; type: functional, Mus musculus; outline: as §1
L1210 [5] = assay: Tested in vitro against murine L1210 leukemia.; type: functional, cell-based; conditions: Mus musculus
B16 [6] = assay: Optimal dose per injection in mg/kg required to inhibit growth of murine B-16 melanoma in vivo; type: functional, Mus musculus
Outline: (§2)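 Murine B-16 melanoma in vivo: tumor implanted ip, compound given ip on days 1–9 (ip/ip; D1–9), dosed as mg/kg per injection. Activity expressed as T/C (%) plus number of cures, taken at the optimal dose.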

B16 [7] = assay: Tested for activity against murine B-16 melanoma in mice and percent treated to the control values with the number of 60 day survivors; type: functional, Mus musculus; outline: as §2

SMILES	IC50 (L1210 [1])	T/C (P388 [2])	Activity (P388 [3])	Dose (P388 [4])	IC50 (L1210 [5])	Optimal dose (B16 [6])	T/C (B16 [7])
CCN(CC)CCCNc1ccc2c3c(nn2CCO)-c2ccccc2C(=O)c13.Cl	Not Active	104%	-1.5	200 mg/kg	–	–	–
Cl.NCCNCCNc1ccc2c3c(nn2CCO)-c2c(O)ccc(O)c2C(=O)c13	Not Active	174%	1.2	200 mg/kg	–	–	–
Cl.O=C1c2c(O)ccc(O)c2-c2nn(CCCNCCO)c3ccc(NCCNCCO)c1c23	Not Active	275%	>7	100 mg/kg	–	–	–
Cl.NCCCNc1ccc2c3c(nn2CCNCCO)-c2c(O)ccc(O)c2C(=O)c13	–	294%	>6.5	45 mg/kg	960 nM	8 mg/kg	338%
CNCCNc1ccc2c3c(nn2CCNCCO)-c2c(O)ccc(O)c2C(=O)c13 [TELOXANTRONE]	–	–	>6.6	12.5 mg/kg	140 nM	1.5 mg/kg	357%
Cl.NCCn1nc2c3c(c(NCCNCCO)ccc31)C(=O)c1c(O)ccc(O)c1-2	–	270%	> 6.7	12.5 mg/kg	580 nM	3 mg/kg	306%
CN(C)CCn1nc2c3c(c(NCCNCCO)ccc31)C(=O)c1c(O)ccc(O)c1-2.Cl	–	242%	6.5	12.5 mg/kg	120 nM	3 mg/kg	183%
Cl.NCCCNCCCCNCCCNc1ccc2c3c(nn2CCNCCO)-c2c(O)ccc(O)c2C(=O)c13	Not Active	145%	0.6	12.5 mg/kg	–	–	–
O=C1c2c(O)ccc(O)c2C(=O)c2c(NCCNCCO)ccc(NCCNCCO)c21 [MITOXANTRONE]	–	267%	>6.8	3 mg/kg	1.6 nM	0.6 mg/kg	265%
O=C(O)CCNc1ccc2c3c(nn2CCO)-c2ccccc2C(=O)c13	Not Active	98%	-1.6	25 mg/kg	–	–	–
CCN(CC)CCCCNc1ccc2c3c(nn2CCO)-c2ccccc2C(=O)c13.Cl	Not Active	115%	-1.3	300 mg/kg	–	–	–
COc1cccc2c1C(=O)c1c(O)c3c(c(O)c1C2=O)C[C@@](O)(C(=O)CO)C[C@@H]3O[C@H]1C[C@H](N)[C@H](O)[C@H](C)O1 [DOXORUBICIN]	–	225%	5.6	8 mg/kg	69 nM	1 mg/kg	434%
CCN(CC)CC(O)Cn1nc2c3c(c(NCCN)ccc31)C(=O)c1c(O)ccc(O)c1-2.Cl (configuration not stated)	Not Active	262%	>6.7	6.25 mg/kg	–	–	–
Cl.O=C1c2ccccc2-c2nn(CCO)c3ccc(NCCN4CCOCC4)c1c23	Not Active	100%	-1.5	25 mg/kg	–	–	–
Cl.NCCCCNc1ccc2c3c(nn2CCNCCO)-c2c(O)ccc(O)c2C(=O)c13	Not Active	173%	3.4	100 mg/kg	–	–	–
CSCCn1nc2c3c(c(NCCNCCO)ccc31)C(=O)c1c(O)ccc(O)c1-2.Cl	Not Active	140%	0.3	6.25 mg/kg	–	–	–
COCCn1nc2c3c(c(NCCN)ccc31)C(=O)c1c(O)ccc(O)c1-2.Cl	Not Active	127%	-0.6	50 mg/kg	–	–	–
CCN(CC)CCn1nc2c3c(c(NCCNCCO)ccc31)C(=O)c1c(O)ccc(O)c1-2.Cl	–	264%	>6.8	12.5 mg/kg	130 nM	6 mg/kg	–

SMILES	IC50 (L1210 [1])	T/C (P388 [2])	Activity (P388 [3])	Dose (P388 [4])	IC50 (L1210 [5])	Optimal dose (B16 [6])	T/C (B16 [7])
CN(CCNc1ccc2c3c(nn2CCNCCO)-c2c(O)ccc(O)c2C(=O)c13)C(=O)OCc1ccccc1	Not Active	–	–	–	–	–	–
Cl.O=C1c2ccccc2-c2nn(CCO)c3ccc(NCCN4CCNCC4)c1c23	Not Active	109%	-1.3	50 mg/kg	–	–	–
CCN(CC)CCn1nc2c3c(c(NCCC(=O)O)ccc31)C(=O)c1ccccc1-2	Not Active	117%	-1.3	12.5 mg/kg	–	–	–
Cl.NCCCn1nc2c3c(c(NCCNCCO)ccc31)C(=O)c1c(O)ccc(O)c1-2	–	–	>6.6	50 mg/kg	160 nM	6.25 mg/kg	375%
CCN(CC)CCNc1cccc2c1C(=O)c1cccc3c1c-2nn3CCN(CC)CC.Cl	–	103%	-1.5	50 mg/kg	600 nM	–	–
CN(C)CCNc1ccc2c3c(nn2Cc2ccccc2)-c2c(O)ccc(O)c2C(=O)c13.Cl	–	104%	-1.5	25 mg/kg	860 nM	–	–
CCN(CC)CCNc1ccc2c3c(nn2CCN(CC)CC)-c2ccccc2C(=O)c13.Cl	–	106%	-1.4	50 mg/kg	390 nM	–	–
CCN(CC)CCn1nc2c3c(c(NCCN4CCNCC4)ccc31)C(=O)c1ccccc1-2.Cl	–	109%	-1.3	25 mg/kg	500 nM	–	–
CCN(CC)CCNc1ccc2c3c(nn2CCNCCO)-c2ccccc2C(=O)c13.Cl	–	158%	1.8	12.5 mg/kg	60 nM	–	–
Cl.NCCCCCNc1ccc2c3c(nn2CCNCCO)-c2c(O)ccc(O)c2C(=O)c13	Not Active	150%	1.5	100 mg/kg	–	–	–
Cl.O=C1c2c(O)ccc(O)c2-c2nn(CCNCCO)c3ccc(NCCCN(CCO)CCO)c1c23	–	194%	3.6	100 mg/kg	920 nM	–	–
CCN(CC)CCCCCCCNc1ccc2c3c(nn2CCO)-c2ccccc2C(=O)c13.Cl	Not Active	98%	-1.6	100 mg/kg	–	–	–
CN1CCN(c2ccc3c4c(nn3CCNCCO)-c3c(O)ccc(O)c3C(=O)c24)CC1.Cl	–	192%	3.8	12.5 mg/kg	430 nM	–	–
CNc1ccc2c3c(nn2CCNCCO)-c2ccccc2C(=O)c13.Cl	–	127%	-0.7	200 mg/kg	740 nM	–	–
CCN(CC)CCn1nc2c3c(c(NCCN(C)C(=O)OCc4ccccc4)ccc31)C(=O)c1c(O)ccc(O)c1-2	Not Active	–	–	–	–	–	–
CCN(CC)CCCCCCCNc1ccc2c3c(nn2CCN(CC)CC)-c2ccccc2C(=O)c13.Cl	–	104%	-1.5	25 mg/kg	630 nM	–	–
CCN(CC)CCNc1ccc2c3c(nn2CCO)-c2ccccc2C(=O)c13.Cl	–	145%	0.8	400 mg/kg	880 nM	–	–
